“Also recorded” adds a separate entry of the source. Where two headings read alike, the source gives them in different places.
Key:
CHO-K1 cells [1] = assay: Cytotoxicity assay; format: cell-based, Chinese hamster; details: CHO-K1, 384-well; maximum tolerated concentration (≥90% relative growth)
FUBP1 = details: NMR study; cited from earlier work
[2] = tested on: human pancreatic cancer cell lines; details: at 300 μM; cited from earlier work
CHO cells = details: at 1 mM; cited from earlier work
[3] = tested on: polyamine import in L3.6pl cells; assay: Radiolabeled spermidine; format: cell-based, human; details: for basal 3H-Spd uptake: 24 h treatment prior to 3H-Spd for 15 min; for 3H-Spd import in combination with DFMO vs DFMO-only: 72 h with DFMO + compound prior to 3H-Spd for 15 min
Outline: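 L3.6pl cells pretreated 24 h with test compound, then exposed to 3H-spermidine for 15 min. Radioactive counts normalised to lysate protein measured by BCA assay. Triplicate conditions; reported as pmol 3H-Spd/μg protein ± standard deviation.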

[4] = tested on: c-Myc protein in L3.6pl cells; assay: Western blot, c-Myc protein level; format: cell-based, human; details: 24 h
Outline: (§1)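 L3.6pl cells (400,000 in 2 mL RPMI 1640, 10% FBS, 1% antibiotic–antimycotic) held overnight at 37 °C, 5% CO2, then treated 24 h with test compound or DMSO. Lysed in RIPA with protease and phosphatase inhibitors. Membranes blocked in 5% skim milk/PBST for 1 h, primary antibody overnight at 4 °C (c-Myc 1:1000, FUBP1 1:1000, p21 1:100, GAPDH 1:40,000), secondary 1 h, chemiluminescence on X-ray film. Repeated at least three times.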

[5] = tested on: p21 protein in L3.6pl cells; assay: Western blot, p21 protein level; format: cell-based, human; details: 24 h
Outline: as §1

[6] = tested on: FUBP1 protein in L3.6pl cells; assay: Western blot, FUBP1 protein level; format: cell-based, human; details: 24 h
Outline: as §1

[7] = tested on: c-Myc mRNA in L3.6pl cells; assay: qRT-PCR, c-Myc mRNA; format: cell-based, human; details: 24 h, qRT-PCR vs matched vehicle control
Outline: (§2)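 For qRT-PCR, L3.6pl cells (400,000) in RPMI 1640 with 10% FBS and 1% antibiotic–antimycotic were seeded in 6-well dishes and held overnight at 37 °C, 5% CO2. Next day they were treated with test compound or DMSO vehicle at 37 °C, then mRNA was measured by quantitative real-time PCR.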

p21 mRNA in L3.6pl cells = assay: qRT-PCR, p21 mRNA; format: cell-based, human; details: 24 h, qRT-PCR vs matched vehicle control
Outline: as §2

[8] = molecular target: T1, FUBP1 binding to the FUSE c-myc promoter region in L3.6pl cells (Homo sapiens, UniProt Q96AE4); assay: Chromatin immunoprecipitation; format: cell-based; details: 60 μM, 24 h, vs untreated
T1 sequence (Q96AE4 1-644): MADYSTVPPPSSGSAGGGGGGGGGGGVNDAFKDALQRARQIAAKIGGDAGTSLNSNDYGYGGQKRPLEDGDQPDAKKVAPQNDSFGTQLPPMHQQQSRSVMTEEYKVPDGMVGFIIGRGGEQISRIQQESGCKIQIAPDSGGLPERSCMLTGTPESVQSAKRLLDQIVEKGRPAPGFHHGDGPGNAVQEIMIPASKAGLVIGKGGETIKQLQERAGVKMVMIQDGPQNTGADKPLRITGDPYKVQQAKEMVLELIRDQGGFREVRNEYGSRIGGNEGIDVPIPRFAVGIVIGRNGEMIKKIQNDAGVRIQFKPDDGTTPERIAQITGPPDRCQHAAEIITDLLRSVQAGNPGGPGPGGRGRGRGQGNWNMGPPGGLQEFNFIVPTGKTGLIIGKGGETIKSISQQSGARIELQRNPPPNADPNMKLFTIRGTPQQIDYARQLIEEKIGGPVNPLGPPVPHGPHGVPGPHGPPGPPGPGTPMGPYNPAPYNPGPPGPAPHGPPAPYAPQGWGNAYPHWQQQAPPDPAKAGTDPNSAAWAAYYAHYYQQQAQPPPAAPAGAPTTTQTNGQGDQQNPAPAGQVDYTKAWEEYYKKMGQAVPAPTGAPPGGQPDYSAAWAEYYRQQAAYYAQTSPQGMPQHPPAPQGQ
Outline: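 L3.6pl cells seeded at 300,000 cells/mL in RPMI 1640 with 10% FBS and 1% antibiotic–antimycotic, then held overnight at 37 °C, 5% CO2. Treated 24 h with test compound (60 μM) or 0.6% DMSO, then fixed in 1% formalin for 10 min. Sonicated chromatin (20–25 μg) was precleared and immunoprecipitated overnight at 4 °C with FUBP1 antibody, with H4Ac and rabbit IgG controls. Samples were de-crosslinked overnight at 65 °C, and FUSE c-Myc DNA measured by q-PCR. Mean fold change ± S.E.M., n = 2.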

[9] = molecular target: T2, GST-FUBP1 (KH3-KH4) binding to FUSE oligo (Oligo-KH4) (Homo sapiens, UniProt Q96AE4); assay: Gel shift assay; details: 30 and 60 μM vs DMSO control
T2 sequence (Q96AE4 278-447 limits assumed): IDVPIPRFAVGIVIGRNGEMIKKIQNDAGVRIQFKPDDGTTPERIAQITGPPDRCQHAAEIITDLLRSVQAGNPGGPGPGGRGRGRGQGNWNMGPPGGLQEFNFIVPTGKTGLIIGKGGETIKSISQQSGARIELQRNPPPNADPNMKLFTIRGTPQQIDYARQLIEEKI

[10] = tested on: native polyamine levels in L3.6pl cells; assay: Intracellular polyamine quantitation by HPLC; format: cell-based, human; details: 60 μM, 24 h, vs vehicle (0.6% DMSO)
Outline: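 Polyamines measured by HPLC. L3.6pl cells seeded at 100,000 cells/mL in RPMI 1640 with 250 μM aminoguanidine and held overnight at 37 °C, 5% CO2. Next day treated with test compound (60 μM) or 0.6% DMSO vehicle for 24 h at 37 °C, then intracellular native polyamines quantified.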

CHO-K1 cells [11] = assay: 48 h growth inhibition by assay reagents; format: cell-based, Chinese hamster; details: read-out: 48 h CHO-K1 IC50; CHO-K1, 48 h
[12] = tested on: L3.6pl pancreatic cancer cells; details: DFMO 8 mM, 48 h, cited from earlier work

COc1ccccc1C(=O)Nc1ccc(N2CCN(Cc3ccccn3)CC2)cc1C(=O)O [Compound 54, 2-(2-Methoxybenzamido)-5-(4-(pyridin-2-ylmethyl)piperazin-1-yl)benzoic Acid]
Cytotoxicity MTC (CHO-K1 cells [1]): > 40 µM

Nc1ccccc1C(=O)O [anthranilic acid]
binding to FUBP1 (FUBP1): very low affinity

N=C(N)NN [AG, aminoguanidine]
toxicity [2]: not toxic | toxicity (CHO cells): not toxic

COc1ccc(C(=O)Nc2ccc(N3CCN(c4cc(Cl)ccc4C)CC3)cc2C(=O)O)cc1 [Compound 9, 5-[4-(5-Chloro-2-methyl-phenyl)-piperazin-1-yl]-2-(4-methoxybenzoylamino)-benzoic Acid]
basal 3H-Spd uptake [3]: did not block the uptake of ^3H-Spd | 3H-Spd import in combination with DFMO vs DFMO-only [3]: did not significantly inhibit ^3H-Spd import | c-Myc protein expression [4]: reduced c-Myc protein expression | p21 protein expression [5]: increased p21 protein expression in a dose-dependent manner; also recorded: superior in terms of inducing p21 | FUBP1 protein levels [6]: did not affect FUBP1 protein levels | c-Myc mRNA level [7]: significantly decreased for c-Myc | p21 mRNA level (p21 mRNA in L3.6pl cells): increased for p21 | FUSE c-Myc DNA pulled down with FUBP1 antibody [8]: reduced levels of c-Myc FUSE DNA | FUBP1 (KH3-KH4)-FUSE DNA bound complex [9]: dose-dependent decrease | intracellular polyamine levels [10]: significantly lower polyamine levels

NCCCCNCCCCNCc1c2ccccc2cc2ccccc12 [Ant44, N^1-(9-anthracenylmethyl)-homospermidine]
IC50 (CHO-K1 cells [11]): 2000 nM

COc1ccccc1C(=O)Nc1ccc(N2CCC(Oc3ccccc3)CC2)cc1C(=O)O [Compound 63, 2-(2-Methoxybenzamido)-5-(4-phenoxypiperidin-1-yl)benzoic Acid]
c-Myc protein expression [4]: reduced c-Myc | p21 protein expression [5]: increased p21 protein levels

NCCC[C@](N)(C(=O)O)C(F)F [DFMO, difluoromethylornithine]
relative growth (compared to an untreated control) ([12]; with rescuing spermidine 1 μM): 103% | intracellular putrescine ([12]; with spermidine 1 μM): no detectable intracellular putrescine | intracellular spermidine ([12]; with spermidine 1 μM): 6.4 nmol/mg protein | intracellular spermine ([12]; with spermidine 1 μM): 17.4 nmol spermine/mg protein | intracellular putrescine [12]: no detectable intracellular putrescine | intracellular spermidine [12]: 2.1 nmol/mg protein | intracellular spermine [12]: 18.6 nmol spermine/mg protein | relative growth (compared to an untreated control) [12]: 64%

CNCCCCNCCCCNCc1cc(CNCCCCNCCCCNC)cc(CNCCCCNCCCCNC)c1.Cl.Cl.Cl.Cl.Cl.Cl.Cl.Cl.Cl [Compound 5]
basal 3H-Spd uptake [3]: blocked significant spermidine uptake | 3H-Spd import in combination with DFMO vs DFMO-only [3]: statistically significant reduction in ^3H-Spd import

Source: article PMC10512781 (Journal of medicinal chemistry, 2022)
